# Columns and labels:
# [1] = Drug metabolism in bile duct-cannulated Sprague-Dawley rat bile assessed as BMS-572273 metabolite level at 30 mg/kg, po after 12 hrs by LC-MS/MS analysis; assay type: ADME, organism-based; parameters: dose 30 mg/kg, route oral; conditions: in vivo
# In short: (§1)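 Male bile-duct-cannulated Sprague-Dawley rats (n=3), fasted overnight, received 30 mg/kg by gavage in 0.5% methylcellulose. Urine and bile were collected 0-12 h and pooled by equal percentage weight across animals, then centrifuged. Supernatants were profiled by LC/MS/MS. Bile was also treated with β-glucuronidase in pH 4.8 acetate buffer, 37°C, 16 h.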
# [2] = Drug metabolism in rat hepatocytes assessed as at 25 uM after 3 hrs by HPLC analysis
# [3] = Drug metabolism in cynomolgus monkey cryopreserved hepatocytes assessed as […] at 25 uM after 3 hrs by HPLC analysis; assay type: ADME, cell-based, Macaca fascicularis, Hepatocyte
# Liver microsome = assay: Drug metabolism in human liver microsomes assessed as BMS-572273 metabolite formation at 100 uM after 1 hr in presence of NADPH and ketoconazole; assay type: ADME
# [4] = AUC (infinity) in Sprague-Dawley rat at 1 mg/kg, iv; assay type: ADME, organism-based; parameters: time infinity, dose 1 mg/kg, route intravenous; conditions: plasma
# In short: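 Male Sprague-Dawley rats (n=3 per route, 0.34-0.35 kg, cannulated), fasted ~18 h pre-dose and 4 h post-dose. Dosing was 1 mg/kg IV bolus in 20% ethanol/saline via the jugular cannula, or 5 mg/kg oral gavage in 0.5% aqueous methylcellulose. Jugular blood was sampled 0-96 h. Plasma was assayed by validated LC/MS/MS (LLOQ 1.00 ng/ml), and AUC(INF) was derived by noncompartmental mixed log-linear trapezoidal analysis.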
# [5] = AUC (infinity) in beagle dog at 1 mg/kg, iv; assay type: ADME, organism-based, Canis lupus familiaris; parameters: time infinity, dose 1 mg/kg, route intravenous; conditions: plasma
# In short: (§2)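 Male beagle dogs (n=3, 10.1-12.7 kg) in a one-way IV/PO crossover with one-week washout, fasted ~15 h pre-dose and 4 h post-dose. Dosing was 1 mg/kg IV bolus into the saphenous vein in DMA:propylene glycol:water (1:7:2), or 5 mg/kg gavage in 0.5% methylcellulose. Blood was sampled 0-96 h. Plasma was assayed by LC/MS/MS (LLOQ 1.00 ng/ml) with noncompartmental analysis; Cmax was observed directly.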
# [6] = Drug metabolism in mouse hepatocytes assessed as decrease of compound level at 25 uM after 3 hrs by HPLC analysis; assay type: ADME, cell-based, Hepatocyte; conditions: read-out: Drug metabolism
# [7] = Cmax in beagle dog at 5 mg/kg, po; assay type: ADME, organism-based, Canis lupus familiaris; parameters: dose 5 mg/kg, route oral; conditions: in vivo; in short: as §2
# [8] = Protein binding in dog serum after 3 hrs by equilibrium dialysis; assay type: ADME, cell-free, Canis lupus familiaris; conditions: read-out: PB (converted)
# In short: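 Equilibrium dialysis of serum spiked to final 12.8, 25.6 and 38.5 µM against 134 mM phosphate buffer, pH 7.4, through a 10,000 Da cutoff membrane. Cells rotated at 20 rpm, 37°C, 3 h. Percent unbound taken as buffer concentration divided by serum concentration.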
# [9] = Drug metabolism in rat hepatocytes assessed as 7-hydroxycoumarin formation at 25 uM after 3 hrs by HPLC analysis; assay type: ADME, cell-based, Hepatocyte
# [10] = Tmax in beagle dog at 5 mg/kg, po; assay type: ADME, organism-based, Canis lupus familiaris; parameters: dose 5 mg/kg, route oral; conditions: in vivo
# In short: (§3)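 Male beagles (n=3, 10.1-12.7 kg) in one-way crossover, one-week washout after IV leg; fasted ~15 h before and 4 h after dosing. Single gavage 5 mg/kg in 0.5% aqueous methylcellulose. Plasma sampled 0-96 h, parent measured by validated LC/MS/MS (1.00-1000 ng/ml). Noncompartmental analysis; Tmax taken from observed data.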
# [11] = Plasma clearance in beagle dog at 1 mg/kg, iv; assay type: ADME, organism-based, Canis lupus familiaris; parameters: dose 1 mg/kg, route intravenous
# In short: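 Male beagle dogs (n=3), one-way IV/PO crossover with a one-week washout, fasted about 15 h before and 4 h after dosing. IV dose of 1 mg/kg as a saphenous bolus in N,N-dimethylacetamide:propylene glycol:water (1:7:2); PO dose of 5 mg/kg by gavage in 0.5% methylcellulose. Plasma sampled 0–96 h and assayed by LC/MS/MS (LLOQ 1.00 ng/ml). Noncompartmental analysis; CL = dose/AUC(INF) after IV; F from dose-normalized AUC ratio.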
# [12] = Terminal half life in beagle dog at 5 mg/kg, po; assay type: ADME, organism-based, Canis lupus familiaris; parameters: dose 5 mg/kg, route oral; conditions: in vivo, read-out: beta t1/2 (converted); in short: as §3
# [13] = Drug metabolism in human cryopreserved hepatocytes assessed as decrease of compound level at 25 uM after 3 hrs by HPLC analysis; assay type: ADME, cell-based, Hepatocyte; conditions: read-out: Drug metabolism
# [14] = Drug metabolism in cynomolgus monkey cryopreserved hepatocytes assessed as decrease of compound level at 25 uM after 3 hrs by HPLC analysis; assay type: ADME, cell-based, Macaca fascicularis, Hepatocyte; conditions: read-out: Drug metabolism
# In short: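 Mouse, rat, dog, monkey and human hepatocytes (trypan blue viability checked) at 1.0×10^6 cells/ml in Krebs-Henseleit buffer were incubated with 25 µM compound, in duplicate. Conditions were 37°C, 95/5 O2/CO2, orbital shaking, 3 h. 7-Ethoxycoumarin and 7-hydroxycoumarin (100 µM) served as positive controls, with a cell-free negative control. Reactions were quenched with ice-cold acetonitrile, then sonicated and centrifuged; supernatants were analysed by LC/MS/MS.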
# Serum = assay: Metabolic stability in human serum after 3 hrs by equilibrium dialysis; assay type: ADME, cell-free
# In short: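 Stability assessed in the serum samples from the equilibrium-dialysis setup: compound at final 12.8, 25.6 and 38.5 µM, dialysed against 134 mM phosphate buffer, pH 7.4, at 37°C with rotation at 20 rpm. Samples monitored for degradants over the 3-h incubation.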
# [15] = Drug metabolism in beagle dog hepatocytes assessed as […] at 25 uM after 3 hrs by HPLC analysis; assay type: ADME, cell-based, Canis lupus familiaris, Hepatocyte
# [16] = Cmax in chimpanzee at 1 mg/kg, po; assay type: ADME, organism-based, Pan troglodytes; parameters: dose 1 mg/kg, route oral; conditions: in vivo
# In short: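 Two fasted male chimpanzees (58, 72 kg) received 1 mg/kg orally as a suspension in 0.5% methylcellulose/orange drink with 1% Tween 80 (1:1). Blood was sampled 0-96 h post-dose. Plasma was assayed by validated LC/MS/MS (LLOQ 1.00 ng/ml). Noncompartmental analysis gave AUC(INF) by the mixed log-linear trapezoidal method, with Cmax observed directly; values are mean (min, max).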
# [17] = target: T1, Corticotropin-releasing factor-binding protein (Homo sapiens, UniProt P24387); assay: Binding affinity to CRF-binding protein (unknown origin)
# T1 sequence (P24387 whole entry): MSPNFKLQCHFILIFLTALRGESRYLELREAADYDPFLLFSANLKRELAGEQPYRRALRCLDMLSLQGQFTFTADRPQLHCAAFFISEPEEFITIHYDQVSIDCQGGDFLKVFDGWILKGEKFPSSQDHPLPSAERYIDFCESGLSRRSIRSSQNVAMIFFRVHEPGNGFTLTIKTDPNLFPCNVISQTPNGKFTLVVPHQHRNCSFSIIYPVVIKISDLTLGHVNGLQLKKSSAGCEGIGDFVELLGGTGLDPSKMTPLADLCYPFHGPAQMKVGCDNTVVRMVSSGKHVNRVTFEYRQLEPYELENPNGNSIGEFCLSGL
# [18] = Drug metabolism in mouse hepatocytes assessed as 7-hydroxycoumarin formation at 25 uM after 3 hrs by HPLC analysis; assay type: ADME, cell-based, Hepatocyte
# [19] = Drug metabolism in bile duct-cannulated Sprague-Dawley rat bile assessed as DPH-123554 metabolite level at 30 mg/kg, po after 12 hrs by LC-MS/MS analysis; assay type: ADME, organism-based; parameters: dose 30 mg/kg, route oral; conditions: in vivo; in short: as §1
smiles,measurement,setting,value
COc1ccc(-c2c(C)nn3c(O)nc(C)nc23)c(C)n1,Drug metabolism,[1],metabolite_detected
CC[C@@H](C)Nc1nc(C)nc2c(-c3ccc(OC)nc3C)c(C)nn12 [PEXACERFONT],Drug metabolism,[2],metabolite_detected
same,Drug metabolism,[3],metabolite_detected
same,Drug metabolism,Liver microsome,metabolite_not_detected
same,AUC(0-inf),[4],2.9 µM·h
same,AUC(0-inf),[5],4.3 µM·h
same,"metabolised at 3 h, 25 µM",[6],75%
same,Cmax,[7],1800 nM
same,fraction unbound at 3 h,[8],0.048
same,Drug metabolism,[9],metabolite_detected
same,Tmax,[10],0.75 h
same,clearance,[11],11.6 mL/min/kg
same,half-life,[12],46.7 h
same,"metabolised at 3 h, 25 µM",[13],40%
same,"metabolised at 3 h, 25 µM",[14],83%
same,Stability,Serum,Stable
same,Drug metabolism,[15],metabolite_detected
same,Cmax,[16],1070 nM
same,IC50,[17],> 1000 nM
same,Drug metabolism,[18],metabolite_detected
CC[C@@H](C)Nc1nc(C)nc2c(-c3ccc(O)nc3C)c(C)nn12,Drug metabolism,[19],metabolite_detected
